# Assay results from publication PMC5167242 (Neoplasia (New York, N.Y.), 2016).
# Where “and” joins values, the source holds several entries; their conditions need not be identical. Identical values can stand only once.
# How the values were obtained:
# [1] = tested on: FGFR1 amplified and FGFR2 amplified or mutated cancer cell lines; assay: cell viability assay; assay type: cell-based, human
# In short: (§1)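 Cell lines were grown in RPMI with 1% glutamine and 10% FBS. Cells were exposed to test compound (0.01–50 μM; 10 mM DMSO stock) 48 h after seeding. MTS was added 72 h after treatment and read at 490 nm after 2 h incubation. IC50 was calculated by software and reported as arithmetic mean + SEM.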
# [2] = tested on: tumor type cell lines with wt FGFR1 and wt FGFR2; assay: cell viability assay; assay type: cell-based; settings: Homo sapiens, 72 h
# In short: as §1
# [3] = tested on: DMS114 cells; assay: cell viability assay; assay type: cell-based; settings: Homo sapiens, DMS-114
# In short: as §1
# [4] = tested on: H1299 cells; assay: cell viability assay; assay type: cell-based; settings: Homo sapiens, NCI-H1299
# In short: as §1
# [5] = tested on: DMS114 cells; assay: cell cycle perturbation, flow cytometry of DNA content, DMS114; assay type: cell-based, human; settings: DMS114, 1 μM (IC50); starting at 24 hours and persisting up to 48 hours
# [6] = tested on: H1299 cells; assay: cell cycle perturbation, flow cytometry of DNA content, H1299; assay type: cell-based, human; settings: H1299, 10 μM (IC50); 4, 24, 48 and 72 hours
# [7] = tested on: DMS114 cells; assay: TUNEL apoptosis assay, DMS114; assay type: cell-based, human; settings: DMS114, 1 μM (IC50); 4, 24, 48 and 72 hours
# [8] = tested on: H1299 cells; assay: TUNEL apoptosis assay, H1299; assay type: cell-based, human; settings: H1299, 10 μM (IC50); 4, 24, 48 and 72 hours
# [9] = tested on: H1299 (NSCLC) FGFR1 wt xenograft; assay: H1299 xenograft tumor growth; assay type: in vivo, mice; settings: for Best T/C%: day 38 after implant
# In short: (§2)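 Female NCr-nu/nu mice (6 weeks old, specific pathogen free) received subcutaneous flank tumor fragments. Tumors were measured by caliper twice weekly, with volume = (length × width²)/2. Best %T/C = (median treated volume / median control volume) × 100.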
# [10] = tested on: H1581 (NSCLC) FGFR1 amplified xenograft; assay: H1581 xenograft tumor growth; assay type: in vivo, mice; settings: for Best T/C%: day 27 after implant
# In short: as §2
# [11] = tested on: DMS114 (SCLC) FGFR1 amplified xenograft; assay: DMS114 xenograft tumor growth; assay type: in vivo, mice
# In short: as §2
# [12] = tested on: MNK45 gastric carcinoma FGFR2 wt xenograft; assay: MNK45 xenograft tumor growth; assay type: in vivo, mice
# In short: as §2
# [13] = tested on: SNU16 gastric carcinoma FGFR2 amplified xenograft; assay: SNU16 xenograft tumor growth; assay type: in vivo, mice; settings: day 30 after implant
# In short: as §2
# [14] = tested on: HEC1A endometrial carcinoma FGFR2 wt xenograft; assay: HEC1A xenograft tumor growth; assay type: in vivo, mice; settings: for Best T/C%: HEC1A
# In short: as §2
# [15] = tested on: MFE296 endometrial carcinoma FGFR2 mutated xenograft; assay: MFE296 xenograft tumor growth; assay type: in vivo, mice
# In short: as §2
# [16] = pharmacokinetics after 12 daily oral doses in lung xenograft bearing mice; assay type: in vivo; settings: for tumor/plasma ratio: lung xenografts
# [17] = biological target: VEGFR1-3 tyrosine kinases; settings: biochemical assays; cited from earlier work
# [18] = biological target: PDGFRα/β tyrosine kinases; settings: biochemical assays; cited from earlier work
# [19] = biological target: FGFR1-3 tyrosine kinases; settings: biochemical assays; cited from earlier work
# [20] = after 21 days of treatment, just before the daily oral dose of 10 mg, cited from earlier work
# [21] = tested on: breast cancer patients with FGF-aberrant (FGFR1 and/or FGF3/4/19 gene amplified) tumors; settings: among 12 breast cancer patients with FGF-aberrant tumors; cited from earlier work
# [22] = NCr-nu/nu, mouse, tumor and plasma, po
structure (smiles),measurement,setting,value
CNC(=O)c1cccc2cc(Oc3ccnc4cc(OCC5(N)CC5)c(OC)cc34)ccc12 [lucitanib],IC50 lower in FGFR2 amplified or mutated cell lines than in FGFR2 wt cells,[1]; FGFR2 amplified or mutated cell lines vs FGFR2 wt cells,10 fold
same,IC50,"[1]; Homo sapiens, 72 h",45 to 3160 nM
same,IC50,[2],3000 to 23000 nM
same,IC50,[3],1000 nM
same,IC50,[4],10000 nM
same,perturbation of the cell cycle,[5],G1 block
same,perturbation of the cell cycle,[6],late S-G2/M blockade
same,apoptosis by TUNEL assay,[7],no apoptosis was detected
same,apoptosis by TUNEL assay,[8],no apoptosis was detected
same,Best T/C%,"[9]; H1299, 2.5 mg/kg orally daily for 30 days",55 (38) %
same,Best T/C%,"[9]; H1299, 5 mg/kg orally daily for 30 days",41% and 41 (38) %
same,Best T/C%,"[9]; H1299, 10 mg/kg orally daily for 30 days",28 (38) %
same,Best T/C%,"[9]; H1299, 20 mg/kg orally daily for 30 days",24 (38) %
same,tumor regressions,"[9]; H1299 lung xenograft, any dose schedule, best effect tumor stabilization",No tumor regressions
same,Best T/C%,"[10]; H1581, 2.5 mg/kg orally daily for 30 days",46 (27) %
same,Best T/C%,"[10]; H1581, 5 mg/kg orally daily for 30 days",24% and 24 (27) %
same,Best T/C%,"[10]; H1581, 10 mg/kg orally daily for 30 days",21 (27) %
same,Best T/C%,"[10]; H1581, 20 mg/kg orally daily for 30 days",16 (27) %
same,tumor regressions,"[10]; H1581 lung xenograft, any dose schedule, best effect tumor stabilization",No tumor regressions
same,Best T/C%,"[11]; DMS114, 2.5 mg/kg orally daily for 30 days, day 44 after implant",45 (44) %
same,Best T/C%,"[11]; DMS114, 5 mg/kg orally daily for 30 days, day 46 after implant",20% and 20 (46) %
same,Best T/C%,"[11]; DMS114, 10 mg/kg orally daily for 30 days, day 44 after implant",16 (44) %
same,Best T/C%,"[11]; DMS114, 20 mg/kg orally daily for 30 days, day 44 after implant",12 (44) %
same,tumor regressions,"[11]; DMS114 lung xenograft, any dose schedule, best effect tumor stabilization",No tumor regressions
same,Best T/C%,"[12]; MNK45, 2.5 mg/kg orally daily for 30 days, day 28 after implant",22 (28) %
same,Best T/C%,"[12]; MNK45, 5 mg/kg orally daily for 30 days, day 28 after implant",12 (28) %
same,Best T/C%,"[12]; MNK45, 10 mg/kg orally daily for 30 days, day 32 after implant",10 (32) %
same,Best T/C%,"[12]; MNK45, 20 mg/kg orally daily for 30 days, day 32 after implant",7 (32) %
same,tumor regressions,"[12]; MNK45 wt FGFR2, 20 mg/kg (data not shown)",3 out of 10 mice
same,Best T/C%,"[13]; SNU16, 2.5 mg/kg orally daily for 30 days",40 (30) %
same,Best T/C%,"[13]; SNU16, 5 mg/kg orally daily for 30 days",32 (30) %
same,Best T/C%,"[13]; SNU16, 10 mg/kg orally daily for 30 days",16 (30) %
same,Best T/C%,"[13]; SNU16, 20 mg/kg orally daily for 30 days",14 (30) %
same,tumor regressions,"[14]; HEC1A wt FGFR2, 20 mg/kg (data not shown)",2 out of 10 mice
same,Best T/C%,"[14]; 2.5 mg/kg orally daily for 30 days, day 45 after implant",29 (45) %
same,Best T/C%,"[14]; 5 mg/kg orally daily for 30 days, day 47 after implant",17 (47) %
same,Best T/C%,"[14]; 10 mg/kg orally daily for 30 days, day 45 after implant",12 (45) %
same,Best T/C%,"[14]; 20 mg/kg orally daily for 30 days, day 49 after implant",10 (49) %
same,Best T/C%,"[15]; MFE296, 2.5 mg/kg orally daily for 30 days, day 28 after implant",36 (28) %
same,Best T/C%,"[15]; MFE296, 5 mg/kg orally daily for 30 days, day 25 after implant",34 (25) %
same,Best T/C%,"[15]; MFE296, 10 mg/kg orally daily for 30 days, day 30 after implant",22 (30) %
same,Best T/C%,"[15]; MFE296, 20 mg/kg orally daily for 30 days, day 25 after implant",17 (25) %
same,tumor/plasma ratio,[16]; 4 hours after the last of 12 daily oral doses,2.5
same,tumor/plasma ratio,[16]; 24 hours after the last of 12 daily oral doses,24.8
same,tumor drug concentration at 4 hours relative to in vitro IC50,"[16]; FGFR1 amplified H1581 and DMS114 tumors, higher than IC50 values",3 to 26 fold
same,Kp at 4 h,[16]; [22],2.5 ± 0.7
same,Kp at 24 h,[16]; [22],24.8 ± 7.4
same,Kd,[17],< 100 nM
same,Kd,[18],< 100 nM
same,Kd,[19],< 100 nM
same,tumor drug concentration relative to concomitant plasma drug concentration,[20],25 fold
same,tumor drug concentration,[20]; breast cancer biopsy from a person,11 µM
same,confirmed objective RECIST responses,[21],4
same,unconfirmed objective RECIST responses,[21],2
